According to ChEMBL document CHEMBL1156127, “Synthesis, anticonvulsant activity and 3D-QSAR study of some prop-2-eneamido and 1-acetyl-pyrazolin derivatives of aminobenzothiazole” (Eur J Med Chem, 2010):

Tests used:
[1] = Neurotoxicity in ip dosed albino mouse during 1 min by rotarod test; assay type: toxicity, organism-based; conditions: in vivo
Outline: (§1)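 Mice were trained on a 3.2 cm rod turning at 6 rpm, then dosed ip at 20–1000 µmol/kg and tested at 0.5 h. […] PI = TD50/ED50, with ED50 from the MES test.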

Rattus norvegicus [2] = assay: CNS toxicity in albino rat assessed as duration of immobility at 100 umol/kg, ip after 0.5 hrs by Porsolt's swimpool test (Rvb= 113 +/- 3.1); conditions: in vivo
Mus musculus [3] = assay: Behavioral effect in albino mouse assessed as change in locomotor activity during 10 mins at 100 umol/kg, ip after 0.5 hrs; assay type: functional
Outline: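 Mouse activity counted by actophotometer for 10 min 24 h before dosing, then again 0.5 h after 100 µmol/kg ip. % change = 100 − [(post × 100)/pre]. N = 6, mean ± SEM, Student's t test at p < 0.05.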

Mus musculus [4] = assay: Anticonvulsant activity in ip dosed albino mouse assessed as absence of hind limb tonic extension after 0.5 hrs by MES test; assay type: functional, Hindlimb; conditions: for ED50: Mus musculus, albino, Hindlimb, ip, 0.5 h
Outline: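 Mice given compound ip at 20–1000 µmol/kg, suspended in 0.5% methyl cellulose/water. Seizure induced 0.5 h later by electroconvulsometer, 50 mA, 60 cycle alternating current, 0.25 s via ear clip electrodes. Protection is reduced duration or absence of hind limb tonic extension. ED50 from at least three doses giving 10–90% protection.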

Mus musculus [5] = organism: Mus musculus; assay: Protection index, ratio of TD50 to ED50 by MES test for albino mouse; assay type: functional; outline: as §1
Mus musculus [6] = assay: Anticonvulsant activity in ip dosed albino mouse treated 0.5 hrs before PTZ challenge by scPTZ test; assay type: functional
Outline: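 Compound given ip (20–1000 µmol/kg in 0.5% methyl cellulose) 0.5 h before pentylenetetrazole, which was dissolved in 0.9% NaCl and injected subcutaneously in the posterior midline of mice. Onset and severity of convulsions were scored, and ED50 was derived.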

Rattus norvegicus [7] = assay: Hepatotoxicity in albino rat assessed as serum SGPT level at 100 umol/kg, ip after 15 days (Rvb= 35.4 +/- 2.68); conditions: in vivo, 360 h
Rattus norvegicus [8] = assay: Hepatotoxicity in albino rat assessed as serum SGOT level at 100 umol/kg, ip after 15 days (Rvb= 92.2 +/- 2.78); conditions: in vivo, 360 h
Rattus norvegicus [9] = assay: CNS toxicity in albino rat assessed as duration of immobility at 100 umol/kg, ip after 0.5 hrs by Porsolt's swimpool test (Rvb= 87 +/- 1.5); conditions: in vivo
Rattus norvegicus [10] = assay: CNS toxicity in albino rat assessed as duration of immobility at 100 umol/kg, ip after 0.5 hrs by Porsolt's swimpool test (Rvb= 97 +/- 2.2); conditions: in vivo
Rattus norvegicus [11] = assay: CNS toxicity in albino rat assessed as duration of immobility at 100 umol/kg, ip after 0.5 hrs by Porsolt's swimpool test (Rvb= 128 +/- 2.4); conditions: in vivo

Molecule `COc1ccc(C2CC(Nc3nc4ccc(C)cc4s3)=NN2C(C)=O)cc1O` (centres undefined) has a TD50 at 1 min [1] of 147 µmol/kg, an Activity (Rattus norvegicus [2]) of 177 s and an Activity (Mus musculus [3]) of 29.5%. For the same molecule, the pED50 (Mus musculus [4]) was 4.13, the ED50 (Mus musculus [4]) was 73.9 µmol/kg and the PI (Mus musculus [5]) was 1.99. It also gave an ED50 (Mus musculus [6]) of 75.6 µmol/kg.

`CC(=O)N1N=C(Nc2nc3ccc(C)cc3s2)CC1c1ccc(Cl)cc1` (centres undefined) showed a TD50 at 1 min [1] of 123 µmol/kg, an Activity (Rattus norvegicus [7]) of 33.1 U/ml and an Activity (Rattus norvegicus [8]) of 93.3 U/ml. For the same molecule, the Activity (Mus musculus [3]) was 35.62%, the pED50 (Mus musculus [4]) was 4.59 and the ED50 (Mus musculus [4]) was 25.5 µmol/kg. It also gave a PI (Mus musculus [5]) of 4.86, an ED50 (Mus musculus [6]) of 27.5 µmol/kg and an Activity (Rattus norvegicus [9]) of 91 s.

`COc1ccc(C2CC(Nc3nc4ccc(C)cc4s3)=NN2C(C)=O)cc1` (centres undefined) gave an Activity (Rattus norvegicus [10]) of 163 s, a TD50 at 1 min [1] of 174 µmol/kg and an Activity (Rattus norvegicus [7]) of 38.4 U/ml. It also gave an Activity (Rattus norvegicus [8]) of 95.4 U/ml, an Activity (Mus musculus [3]) of 2.08% and a pED50 (Mus musculus [4]) of 4.43. The ED50 (Mus musculus [4]) was 37.3 µmol/kg, the PI (Mus musculus [5]) was 4.68 and the ED50 (Mus musculus [6]) was 39.4 µmol/kg.

`CC(=O)N1N=C(Nc2nc3ccc(C)cc3s2)CC1c1ccc(O)cc1` (centres undefined) gave a TD50 at 1 min [1] of 157 µmol/kg, an Activity (Rattus norvegicus [7]) of 30.2 U/ml and an Activity (Rattus norvegicus [8]) of 89.6 U/ml. For the same molecule, the Activity (Mus musculus [3]) was 20.94%, the Activity (Rattus norvegicus [11]) was 136 s and the pED50 (Mus musculus [4]) was 4.3. For the same molecule, the ED50 (Mus musculus [4]) was 50.2 µmol/kg, the PI (Mus musculus [5]) was 3.14 and the ED50 (Mus musculus [6]) was 54.3 µmol/kg.
